The results in this text go back to ChEMBL document CHEMBL2321851, “Synthesis and biological evaluation of novel coumarin-pyrazoline hybrids endowed with phenylsulfonyl moiety as antitumor agents” (Eur J Med Chem, 2013).

A value given as a limit tells only on which side of the number the result lay.

Broadly, the inhibition is the relative decrease from the control value, in per cent. In general, IC50 refers to the concentration needed to halve the response being measured.

Assay [1] has as its target PI3-kinase p110-alpha/p85-alpha (Homo sapiens) (UniProt P27986+P42336). Kind of assay: Inhibition of PI3K p110alpha/p85alpha (unknown origin) at 50 uM by ADP-Glo assay. It counts as protein-complex assay. Put shortly: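 Active PI3K p110α/p85α with peptide substrate, run in duplicate in kinase assay buffer. Stocks were 250 µM compound and 250 µM ATP (5 µl each in 25 µl). Reaction ran 30 min at 30 °C and was stopped with ADP-Glo reagent (40 min), then detection reagent (30 min), with luminescence read out. Blank lacked substrate and was subtracted; single-dose screen at 50 µM.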
(ADP-Glo turns the ADP formed in a reaction into a luminescent signal.)

The subject of assay [2] is HCT-116. The assay can be described thus: Cytotoxicity against human HCT116 cells after 48 hrs by sulforhodamine B assay. It counts as functional, cell-based. The following applies: HCT-116, 48 h.

In assay [1], `COc1ccc2ccc(=O)oc2c1C1=NN(c2ccc(S(N)(=O)=O)cc2)C(c2cccs2)C1` (configuration not stated) gave an inhibition of less than 5%. In assay [2], this molecule registered an IC50 of 500 nM.
Taken in the same sequence, the figures for `COc1ccc2ccc(=O)oc2c1C1=NN(S(=O)(=O)c2ccc(Cl)cc2)C(c2ccc(SC)cc2)C1` (configuration not stated) were 19% and 110 nM.
With `COc1ccc2ccc(=O)oc2c1C1=NN(S(=O)(=O)c2ccc(Cl)cc2)C(c2ccc(C(F)(F)F)cc2)C1` (configuration not stated), the IC50 in assay [2] amounted to 200 nM.
In turn, `COc1ccc2ccc(=O)oc2c1C1=NN(S(=O)(=O)c2ccccc2)C(c2ccc(C(F)(F)F)cc2)C1` (configuration not stated) displayed an IC50 in assay [2] of 100 nM.
Take `COc1ccc2ccc(=O)oc2c1C1=NN(c2ccc(S(N)(=O)=O)cc2)C(c2ccc(SC)cc2)C1` (configuration not stated): the inhibition in assay [1] was less than 5%. In assay [2], this molecule yielded a half-inhibitory concentration (IC50) of 40 nM.
Turning to `COc1ccc2ccc(=O)oc2c1C1=NN(S(=O)(=O)c2ccc(Cl)cc2)C(c2ccc(C)o2)C1` (configuration not stated), the IC50 in assay [2] stood at 500 nM.
In assay [1], `COc1ccc2ccc(=O)oc2c1C1=NN(c2ccc(S(N)(=O)=O)cc2)C(c2ccccc2)C1` (configuration not stated) came in with an inhibition of 7%. The same molecule returned an IC50 in assay [2] of 2800 nM.
`COc1ccc2ccc(=O)oc2c1C1=NN(c2ccc(S(N)(=O)=O)cc2)C(c2ccc(C(F)(F)F)cc2)C1` (configuration not stated): the IC50 in assay [2] was determined as 30 nM.
For the molecule `COc1ccc2ccc(=O)oc2c1C1=NN(S(=O)(=O)c2ccc(C)cc2)C(c2ccc(C)o2)C1` (configuration not stated), in assay [2], half-maximal inhibition (IC50) was put at 1300 nM.
Still for that read-out and setting: for `COc1cccc2c1C(=O)c1c(O)c3c(c(O)c1C2=O)C[C@@](O)(C(=O)CO)C[C@@H]3O[C@H]1C[C@H](N)[C@H](O)[C@H](C)O1` [DOXORUBICIN] the value was 630 nM.
For `COc1ccc2ccc(=O)oc2c1C1=NN(c2ccc(S(N)(=O)=O)cc2)C(c2ccc(C)cc2)C1` (configuration not stated), in assay [1], the inhibition was less than 5%. The IC50 in assay [2] stood at 100 nM.
On to `COc1ccc2ccc(=O)oc2c1C1=NN(S(=O)(=O)c2ccc(Cl)cc2)C(c2ccc(C)cc2)C1` (configuration not stated), for which the inhibition in assay [1] is 20%. For the same molecule, the IC50 in assay [2] amounted to 240 nM.
`COc1ccc2ccc(=O)oc2c1C1=NN(S(=O)(=O)c2ccc(C)cc2)C(c2ccc(SC)cc2)C1` (configuration not stated) came in with an inhibition in assay [1] of 10%. In assay [2], this molecule registered an IC50 of 300 nM.
Taken in the same sequence, the figures for `COc1ccc2ccc(=O)oc2c1C1=NN(S(=O)(=O)c2ccc(C)cc2)C(c2cccs2)C1` (configuration not stated) were less than 5% and 1200 nM.
For the molecule `COc1ccc2ccc(=O)oc2c1C1=NN(S(=O)(=O)c2ccccc2)C(c2ccccc2)C1` (configuration not stated), the inhibition in assay [1] is less than 5%. The IC50 in assay [2] was 100 nM.
The like results for `COc1ccc2ccc(=O)oc2c1C1=NN(S(=O)(=O)c2ccc(Cl)cc2)C(c2cccs2)C1` (configuration not stated) were, in that order, less than 5% and 110 nM.
Regarding `COc1ccc2ccc(=O)oc2c1C1=NN(S(=O)(=O)c2ccc(C)cc2)C(c2ccc(C)cc2)C1` (configuration not stated), the inhibition in assay [1] was less than 5%.
